Source: ChEMBL document CHEMBL1914420, “Investigation of the pyrazinones as PDE5 inhibitors: evaluation of regioisomeric projections into the solvent region” (Bioorg Med Chem Lett, 2011)

System: not listed separately
Assay: Selectivity ratio of IC50 for PDE6 to IC50 for PDE5
Summary of the method: (§1)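 Fold selectivity calculated as PDE11 IC50/PDE5 IC50 or PDE6 IC50/PDE5 IC50, with IC50 values in nM.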

Ratio IC50 | Compound
124 | CCCOCCn1c(=O)nc(N2CCN(CCO)CC2)c2nnc(-c3ccc(OC)nc3)cc21
157 | CCCOCCn1c(=O)c(N2CCN(CCO)CC2)nc2cnc(-c3ccc(OC)nc3)cc21
381 | CCCOCCn1c(=O)nc(N2CCN(CCO)CC2)c2ncc(-c3ccc(OC)nc3)cc21
119 | CCCOCCn1c(=O)nc(N2CCC(C(=O)O)CC2)c2nnc(-c3ccc(OC)nc3)cc21

Target: cGMP-specific 3',5'-cyclic phosphodiesterase (Homo sapiens, UniProt O76074)
Assay: Inhibition of PDE5

IC50 | Compound
1.3 nM | CCCOCCn1c(=O)nc(N2CCN(CCO)CC2)c2nnc(-c3ccc(OC)nc3)cc21
1.64 nM | CCCOCCn1c(=O)nc(N2CCN(CCO)CC2)c2ncc(-c3ccc(OC)nc3)cc21
0.01 nM | CCCOCCn1c(=O)nc(N2CCC(C(=O)O)CC2)c2nnc(-c3ccc(OC)nc3)cc21

System: not listed separately
Assay: Selectivity ratio of IC50 for PDE11 to IC50 for PDE5
Summary of the method: as §1

Ratio IC50 | Compound
834 | CCCOCCn1c(=O)nc(N2CCN(CCO)CC2)c2nnc(-c3ccc(OC)nc3)cc21
2460 | CCCOCCn1c(=O)c(N2CCN(CCO)CC2)nc2cnc(-c3ccc(OC)nc3)cc21
> 1220 | CCCOCCn1c(=O)nc(N2CCN(CCO)CC2)c2ncc(-c3ccc(OC)nc3)cc21
532 | CCCOCCn1c(=O)nc(N2CCC(C(=O)O)CC2)c2nnc(-c3ccc(OC)nc3)cc21
